Assay results reported in ChEMBL document CHEMBL3046821, “Phospholipase A2 inhibitors synthesized by two entomopathogenic bacteria, Xenorhabdus nematophila and Photorhabdus temperata subsp. temperata” (Appl Environ Microbiol, 2012).
Values after ≈ are worked out from the molar mass of the structure shown. Active and inactive are the calls of the source. No cut-off for these calls is given here. Residues, ends and D or L forms follow the SMILES beside them.

Key:
Plutella xylostella [1] = assay: Potentiation of 1000 ppm Bacillus thuringiensis-induced pathogenicity against Plutella xylostella (diamondback moth) fourth-instar larvae at 10000 ppm measured 48 hr post compound treatment; type: functional, organism-based
In short: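 P. xylostella larvae fed Chinese cabbage pieces (1 cm2) dipped 5 min in test solutions together with commercial B. thuringiensis subsp. kurstaki, briefly dried in dark. Mortality at 48 h, with dead meaning no coordinated movement on probing; 10 larvae per replicate, three replicates; arcsine-square-root transformed, LSD test.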

Spodoptera exigua [2] = assay: Inhibition of immune responses in Spodoptera exigua fifth-instar larvae assessed as inhibition of hemocytic nodulation in response to Escherichia coli challenge by stereomicroscopy; type: functional, organism-based; details: read-out: I50
In short: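 Fifth-instar S. exigua injected with E. coli (3.2 × 10^4 cells) mixed with compound in 10 μl; after 8 h at 25°C melanized nodules counted under stereomicroscope at ×50. Three replicates; I50 derived.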

Spodoptera exigua [3] = assay: (§1) Inhibition of PLA2 in hemocytes of Spodoptera exigua fifth-instar larvae using pyrene-labeled phospholipid substrate by spectrofluorometry; type: cell-based
In short: (§2)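 PLA2 from fifth-instar S. exigua hemocytes: hemolymph spun 500 × g 10 min, hemocytes sonicated in PBS, 12,500 × g 10 min 4°C supernatant. Enzyme (10 μg) preincubated with 10 μl sample, 25°C, 10 min; pyrene-labeled phosphatidylcholine substrate added with BSA and CaCl2 in PBS pH 7.4; residual activity by fluorescence, ex 348/em 390 nm. Triplicate independent samplings; I50 derived.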

[4] = as §1; type: cell-based; details: read-out: I50; in short: as §2
Plutella xylostella [5] = assay: Insecticidal activity against Plutella xylostella (diamondback moth) fourth-instar larvae fed on cabbage leaves soaked in compound solutions measured 48 hr post compound treatment by leaf-dipping method; type: functional
In short: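 Leaf-dip feeding assay: Chinese cabbage pieces (1 cm2) soaked 5 min in test solutions at predetermined concentrations, briefly dried in the dark, then fed to P. xylostella larvae (field-origin colony reared on cabbage at 25 ± 1°C, 16:8 h light:dark). Three replicates of 10 larvae per dose. Mortality scored at 48 h; dead = no coordinated movement when prodded. Dose-mortality curves give LC50.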

[6] = system: Phenoloxidase (Spodoptera exigua); assay: Inhibition of phenoloxidase activity in hemolymph of Spodoptera exigua fifth-instar larvae using DOPA substrate

| SMILES | Activity (Plutella xylostella [1]) | IC50 (Spodoptera exigua [2]) [µM] | inhibition (Spodoptera exigua [3]) | IC50 [4] [µM] | LC50 (Plutella xylostella [5]) [µg/mL] | inhibition [6] |
| --- | --- | --- | --- | --- | --- | --- |
| O=C1N[C@@H](Cc2ccc(O)cc2)C(=O)N2CCC[C@@H]12 | Active | 37.7 | Dose-dependent effect | 47.8 | 5950 (≈ 22.9 mM) |  |
| CC(=O)N[C@@H](Cc1ccccc1)C(=O)NCC(=O)N[C@H](C(=O)O)C(C)C (Ac-Phe-Gly-Val-OH) | Active | 423 | Dose-dependent effect | 428 | 8350 (≈ 23 mM) | Dose-dependent effect |
| O=C(O)[C@H](Cc1ccc(O)cc1)NC(=O)[C@@H]1CCCN1 (H-Pro-Tyr-OH) | Active | 473 | Dose-dependent effect | 522 | 7690 (≈ 27.6 mM) | Dose-dependent effect |
| CC(=O)/C=C/c1ccccc1 [BUTENONE] | Active |  | Dose-dependent effect |  |  |  |
| O=C(O)CCc1ccc(O)cc1 [HYDROXYPHENYL PROPIONIC ACID] | Active | 58.7 | Dose-dependent effect | 49.5 | 6640 (≈ 40 mM) | Dose-dependent effect |
| c1ccc2[nH]ccc2c1 [INDOLE] | Active | 52.9 | Dose-dependent effect | 64.9 | 6270 (≈ 53.6 mM) |  |
| O=C1Cc2ccccc2N1 [OXINDOLE] | Active | 32.3 | Dose-dependent effect | 46.2 | 4830 (≈ 36.3 mM) | Dose-dependent effect |
